Rows were chosen to be rich in hits. Some 2.6% of all compounds tested hit in one or more screens of this group.
MEKK2mut PB1 HTS – MEK5 binding signal on mutant MEKK2 PB1, primary screen, biochemical, multiplex bead flow cytometry, Alexa488-MEK5; Alexa488-MEK5 binding to MEKK2 mutant; percent response, % at 10 µM; hit rate 0.35% among 290,000; AID 1530, 2009; in the data active = percent response above about 24%, passing the limit was not always enough
MEKK3 PB1 HTS – modulators of MEKK3-MEK5 PB1 binding, primary screen, biochemical, wildtype MEKK3, multiplex bead flow cytometry, Alexa488-MEK5 | Mitogen-activated protein kinase kinase kinase 3 (Homo sapiens), Q99759 | bead-based flow cytometry, Alexa488-MEK5 binding to MEKK3; actives lie on both sides; 0 = blocked by unlabeled MEK5, 100 = vehicle | binding response (% of control), % at 10 µM | hit rate 1.4% among 290,000;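 active = binding response more than 3 SD above or below the average of its plate-row segment, actives on both sides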;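 also: Alexa488 bead fluorescence after subtracting the streptavidin-only scavenger bead signal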
Target sequence (Q99759 whole entry, looked up): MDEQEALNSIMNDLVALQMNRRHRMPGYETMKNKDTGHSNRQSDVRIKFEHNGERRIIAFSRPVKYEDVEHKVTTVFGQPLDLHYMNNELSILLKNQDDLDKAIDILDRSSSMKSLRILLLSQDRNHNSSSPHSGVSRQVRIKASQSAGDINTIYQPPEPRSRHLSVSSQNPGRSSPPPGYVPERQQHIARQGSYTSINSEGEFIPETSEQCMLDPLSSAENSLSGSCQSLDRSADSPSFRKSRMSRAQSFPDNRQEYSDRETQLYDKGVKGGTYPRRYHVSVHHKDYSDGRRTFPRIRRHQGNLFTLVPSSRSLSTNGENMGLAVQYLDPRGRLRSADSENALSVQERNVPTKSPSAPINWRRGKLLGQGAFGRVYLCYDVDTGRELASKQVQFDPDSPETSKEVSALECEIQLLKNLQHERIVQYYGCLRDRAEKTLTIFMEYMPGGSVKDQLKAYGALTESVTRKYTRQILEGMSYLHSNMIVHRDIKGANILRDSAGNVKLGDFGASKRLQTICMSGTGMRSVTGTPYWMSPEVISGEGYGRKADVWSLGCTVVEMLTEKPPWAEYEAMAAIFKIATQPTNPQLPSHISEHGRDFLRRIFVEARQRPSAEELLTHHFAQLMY
Lipid droplet – inhibitors of hepatocyte lipid droplet formation, primary screen, imaging, high-throughput imaging, BODIPY stain; AML12 mouse hepatocytes, oleate lipid droplets; hit rate 0.4% among 240,000; inhibition, % at 6.5 µM;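 active = lipid droplet intensity inhibited by at least 50%, with more than 500 cells counted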
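Assay system: AML12 mouse liver cells | Compound dosing: One dose, 6.5 µM compound | Read-out basis: Droplet intensity reduction, % inhibition | Measured by: Fluorescence imaging, 20x objective, two fields per well | Schedule: Overnight treatment with compound plus oleate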
MEKK2 WT-MEK5 – modulators of MEK5 binding to wildtype MEKK2, primary screen, biochemical, multiplex bead flow cytometry, Alexa488-MEK5 | Mitogen-activated protein kinase kinase kinase 2 (Homo sapiens), Q9Y2U5 | Alexa488-MEK5 binding to MEKK2 WT; actives lie on both sides | binding response (% of control), % at 10 µM | hit rate 1.1% among 290,000; in the data active = binding response below about 67% or above about 130%
MEKK2wt confirm – modulators of MEK5 binding to wildtype MEKK2, confirmation, biochemical, single concentration, multiplex bead flow cytometry; shares compounds with MEKK3 PB1 HTS; Alexa488-MEK5 binding to MEKK2 WT; actives lie on both sides; binding response (% of control), % at 10 µM; hit rate 2.4% among 5,900; AID 1892, 2009; in the data active = binding response below about 16% or above about 210%; inactive = in between
MEKK2mut confirm – mutant MEKK2 PB1-MEK5 binding signal retest – biochemical, single concentration, multiplex bead flow cytometry, confirmation; shares compounds with MEKK3 PB1 HTS; Alexa488-MEK5 binding to MEKK2 mutant; percent response, % at 10 µM; hit rate 2% among 5,900; in the data active = percent response mostly above about 71%, no sharp cut-off; inactive = mostly below about 38%;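 also: higher means compound restores mutant binding toward wildtype level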
MEKK3 confirm – MEKK3 wild-type PB1 binding to MEK5, inhibitors, confirmation, biochemical, bead multiplex flow cytometry, single concentration, wildtype; shares compounds with MEKK3 PB1 HTS; Alexa488-MEK5 binding to MEKK3; stronger effect = lower value; AID 1894, 2009; binding response (% of control), % at 10 µM; hit rate 1.8% among 5,900;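 active = binding response below 72% of control, or above a set upper limit, though filed actives all read lower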;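 also: 100% = DMSO only wells and 0% = binding blocked by excess unlabeled MEK5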
Starred values were filed as active, the others as inactive; x = no result shown; ! = not active in a repeat; [ ] = another dose, or the depositor's remark.

SMILES | MEKK2mut PB1 HTS | MEKK3 PB1 HTS | Lipid droplet | MEKK2 WT-MEK5 | MEKK2wt confirm | MEKK2mut confirm | MEKK3 confirm
Cc1ccc(C(=O)N(Nc2nc3ccccc3s2)C(=O)c2ccc(C)cc2)cc1 | 3.0 | 107.0 | -1.4 | 97.0 | x | x | x
Cc1ccc(S(=O)(=O)NC(C(=O)Oc2ccc3c(C(F)(F)F)cc(=O)oc3c2)c2ccccc2)cc1 (configuration not stated) | 0.0 | 120.0 | 22.0 | 103.0 | x | x | x
CCc1ccc(CN(C)C(=O)c2cc(COc3ccc(-n4cncn4)cc3)on2)cc1 | 2.0 | 105.0 | 6.1 | 104.0 | x | x | x
O=C(Nc1ccc2c(c1)OCO2)c1ccc(N2CCCC2)c([N+](=O)[O-])c1 | 4.0 | 97.0 | 8.1 | 102.0 | x | x | x
N=c1oc2ccccc2cc1-c1nc(-c2ccc(Cl)cc2)cs1 | -2.0 | 128.0* | 16.1 | 97.0 | 91.0 | -9.0 | 98.0
O=C1c2ccccc2C(=O)c2cc(S(=O)(=O)Nc3ccccc3)ccc21 | -4.0 | 86.0 | 23.1 | 93.0 | x | x | x
O=C(CN1CCC(C(=O)c2ccc(F)cc2)CC1)Nc1ccc(F)cc1 | 2.0 | 46.0*[inhibitor] | -3.7 | 66.0 | 99.0 | -4.0 | 101.0
CCCCn1c(N)c(-c2nc3ccccc3s2)c2c([N+](=O)[O-])nn(C)c(=O)c21 | -3.0 | 82.0*[inhibitor] | 5.8 | 100.0 | 112.0 | 5.0 | 97.0
CCOC(=O)c1c(CSc2ccccc2)n(C)c2cc(Br)c(OCC(O)CNC(CO)(CO)CO)cc12 (configuration not stated) | -10.0 | 69.0*[inhibitor] | -8.4 | 95.0 | 162.0 | 35.0 | 106.0
CCC(C(=O)NCc1ccc(C)o1)n1nc(C)c2c(C)n(-c3ccccc3)nc2c1=O (configuration not stated) | -2.0 | 96.0 | 24.5 | 96.0 | x | x | x
COc1ccc(CCNC(=O)CCCn2c(=O)c3cccn3c3cccnc32)c(OC)c1OC | 7.0 | 105.0 | -35.2 | 106.0 | x | x | x
CN1CCN(CCCN2c3ccccc3Sc3ccc(Cl)cc32)CC1 | 23.0 | 107.0 | -23.3 | 188.0*! | 157.0 | 24.0 | 109.0
CCN(C(=O)CN1CCCCC1)C1(C)C(=O)c2ccccc2C1=O | 1.0 | 140.0* | -7.0 | 109.0 | 101.0 | 1.0 | 100.0
CC(C)NC(=O)C(=O)NNC(=O)C12CC3CC(CC(C3)C1)C2 | 24.0* | 110.0 | -2.4 | 103.0 | 107.0 | 0.0 | 102.0
Cc1c(NC(=S)SCc2ccccc2)c(=O)n(-c2ccccc2)n1C | -1.0 | 108.0 | -1.5 | 98.0 | x | x | x
Cc1nc(SCC(=O)NCC(F)(F)F)c2c(-c3cccs3)csc2n1 | 0.0 | 128.0* | 0.9 | 104.0 | 96.0 | -5.0 | 100.0
CCCN(C(=O)c1ccco1)c1nnc(-c2cccc(C)c2)s1 | -8.0 | 94.0 | -7.6 | 86.0 | x | x | x
COc1ccc(C2NN=C(c3c[nH]c4ccccc34)C2O)cc1 (configuration not stated) | 213.0* | 93.0 | x | 55.0* | 96.0 | -6.0 | 99.0
COc1ccc(/C=C2/SC(=O)N(CCC(=O)Nc3ccccc3C(=O)O)C2=S)cc1 | 4.0 | 100.0 | -8.6 | 100.0 | x | x | x
COc1ccc(N2CCN(C(=O)c3ccc(OCC4CCCO4)cc3)CC2)cc1 (configuration not stated) | 4.0 | 101.0 | x | 101.0 | x | x | x
NS(=O)(=O)c1ccc(CCNC(=O)CSc2ccc(Cl)cc2Cl)cc1 | -13.0 | 40.0*[inhibitor] | 3.3 | 43.0*[inhibitor] | 103.0 | 8.0 | 103.0
CN1/C(=C\C=C2/C(=O)Oc3ccccc3C2=O)C(C)(C)c2ccccc21 | -13.0 | 50.0*[inhibitor] | 10.6 | 75.0 | 84.0 | -30.0 | 93.0
N#CC1=C(N)NC(=S)C(C(N)=O)C1c1ccc([N+](=O)[O-])cc1 (configuration not stated) | 1.0 | 101.0 | -0.1 | 98.0 | x | x | x
CN1CCN(c2ccc(NC(=O)c3ccc(C#N)cc3F)cc2Cl)CC1 | 9.0 | 101.0 | 26.4 | 112.0 | x | x | x
CC(C(=O)NC1CCCC1)N1CCN(Cc2ccccc2)CC1 (configuration not stated) | 1.0 | 140.0* | 7.7 | 122.0 | 108.0 | 5.0 | 105.0
SMILES | MEKK2mut PB1 HTS | MEKK3 PB1 HTS | Lipid droplet | MEKK2 WT-MEK5 | MEKK2wt confirm | MEKK2mut confirm | MEKK3 confirm
CCc1cc2cc(C(=O)N3CCN(c4ccccc4)CC3)sc2s1 | 5.0 | 105.0 | 5.1 | 109.0 | x | x | x
C=CCSc1nc2c(C(=O)OCC)nnn2c2ccccc12 | 4.0 | 103.0 | -14.3 | 99.0 | x | x | x
CCOC(=O)c1cn(Cc2ccccc2)nn1 | 0.0 | 131.0* | -7.6 | 101.0 | 100.0 | -3.0 | 105.0
COc1ccc(CNCc2cccn2C)cc1 | 28.0* | 111.0 | 1.9 | 120.0 | 110.0 | 0.0 | 98.0
CCOC(=O)C1CCN(C(=O)c2cccc(NC(=O)C(CC)CC)c2)CC1 | -12.0 | 81.0*[inhibitor] | -1.4 | 81.0 | 100.0 | 0.0 | 100.0
C=CCc1cccc(CNc2c(C)n(C)n(-c3ccccc3)c2=O)c1O | 1.0 | 100.0 | -7.5 | 98.0 | x | x | x
CCCCCCCCCCOC(=O)Cn1c(COc2ccc(Cl)cc2)[n+](C)c2ccccc21 | 101.0* | 115.0 | 11.0 | 349.0* | 204.0 | 54.0 | 108.0
Cc1cc(C)c2nc3sc(C(=O)N4CCOCC4)c(N)c3cc2c1 | -13.0 | 29.0*[inhibitor] | -39.0 | 17.0*[inhibitor] | 102.0 | 0.0 | 97.0
C=C(C)c1cccc(C(C)(C)NC(=O)NCc2ccc(OC)cc2)c1 | 0.0 | 133.0* | 2.2 | 104.0 | 104.0 | 6.0 | 105.0
CC(C)NS(=O)(=O)c1ccc2c(c1)NCC2 | -1.0 | 104.0 | 4.8 | 105.0 | x | x | x
CCOC(=O)N1CCC(NC(=O)C2=CCN(S(=O)(=O)c3ccc(OC)cc3)CC2)CC1 | 29.0 | 128.0* | -3.1 | 121.0 | 98.0 | 0.0 | 96.0
CCOc1ccc(CN(C)C(=O)[C@H](Cc2ccccc2)NC(=O)OCc2ccccc2)cc1OC | 1.0 | 100.0 | -10.0 | 95.0 | x | x | x
CSc1ccc(C(=O)C2CCCN(C(=O)c3cccnc3SC)C2)cc1 (configuration not stated) | -14.0 | 71.0 | -54.1 | 61.0 | x | x | x
O=C(CC1C(=O)NCCN1Cc1ccc(F)cc1)NC1CCCCCCC1 (configuration not stated) | 13.0 | 94.0 | -18.9 | 108.0 | x | x | x
Cc1ccnc(NC(=O)c2cc(S(=O)(=O)N3CCCCC3)ccc2Cl)c1 | 8.0 | 134.0* | 0.6 | 125.0 | 104.0 | 7.0 | 106.0
COc1ccc(-c2c(-c3ccc(OCC(=O)NN)cc3O)n[nH]c2C)cc1OC | 3.0 | 104.0 | -1.8 | 104.0 | x | x | x
O=C(Cc1cccc2ccccc12)N/N=C/c1ccc(F)cc1 | 6.0 | 122.0* | x | 113.0 | 95.0 | 2.0 | 96.0
C#CCNC(=O)C1=C[C@H](c2coc3ccccc3c2=O)[C@@H](CCCO)[C@H](OCC)O1 | 4.0 | 96.0 | 8.4 | 107.0 | x | x | x
O=S1(=O)c2cccc3cccc(c23)N1CCBr | 7.0 | 101.0 | -25.0 | 100.0 | x | x | x
